Source: ChEMBL document CHEMBL4118188, “A small diversity library of α-methyl amide analogs of sulindac for probing anticancer structure-activity relationships” (Bioorg Med Chem Lett, 2018)
pEC50: −log10 of the molar value.

Key:
HT-29 = test: Growth inhibition of human HT-29 cells measured after 72 hrs by Celltiter-Glo reagent based assay; format: functional; conditions: HT-29, 72 h
PC-3 = test: Growth inhibition of human PC3 cells measured after 72 hrs by Celltiter-Glo reagent based assay; format: functional; conditions: PC-3, 72 h
MDA-MB-231 = test: Growth inhibition of human MDA-MB-231 cells measured after 96 hrs by Celltiter-Glo reagent based assay; format: functional; conditions: MDA-MB-231, 96 h
[1] = Growth inhibition of mouse CPC300 cells measured after 72 hrs by Celltiter-Glo reagent based assay; format: functional
In short: (§1)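 Cell line sources: Raji is a Burkitt's lymphoma line (FAB L3); Jurkat E6-1 is an acute T-cell leukemia line; REH is a patient-derived precursor B-cell ALL line expressing only wild-type MLL and wild-type AF4; 697 was established from bone marrow of children with relapsed ALL; CPC300 derives from a mouse model of choroid plexus carcinoma.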

[2] = Growth inhibition of human NALM16 cells measured after 72 hrs by Celltiter-Glo reagent based assay; format: functional
Jurkat E6.1 = test: Growth inhibition of human Jurkat E6-1 cells measured after 72 hrs by Celltiter-Glo reagent based assay; format: functional, cell-based; conditions: jurkat e6.1; in short: as §1
REH = test: Growth inhibition of human REH cells measured after 72 hrs by CellTiter-Glo reagent based assay; format: functional, cell-based; conditions: Homo sapiens, REH, 72 h; read-out: EC50; in short: as §1
697 = test: Growth inhibition of human 697 cells after 72 hrs by CellTiter-Glo reagent based assay; format: functional, cell-based; conditions: 697; in short: as §1
BJ = test: Growth inhibition of human BJ cells after 72 hrs by CellTiter-Glo reagent based assay; format: cell-based

Row | EC50 (Jurkat E6.1) | Compound | CC50 (HT-29) [µM] | CC50 (PC-3) [µM] | CC50 (MDA-MB-231) [µM] | EC50 [1] | EC50 [2] | pEC50 (REH) | EC50 697 | pEC50 (BJ)
1 | – | CSc1ccc(/C=C2/C(C)=C(C(C)C(=O)N(C)CCN(C)C)c3cc(F)ccc32)cc1 (stereo unspecified) | 1.43 | 5.55 | 3.66 | – | – | – | – | –
2 | – | CCNCCN(CC)C(=O)C(C)C1=C(C)/C(=C/c2ccc(SC)cc2)c2ccc(F)cc21 (stereo unspecified) | 1.3 | 3.26 | 2.51 | – | – | – | – | –
3 | – | CCN(CC)CCCNC(=O)C(C)C1=C(C)/C(=C/c2ccc([S+](C)[O-])cc2)c2ccc(F)cc21 (stereo unspecified) | 15.5 | > 50 | > 50 | – | – | – | – | –
4 | – | CC1=C(C(C)C(=O)N(CCCNC(C)C)C(C)C)c2cc(F)ccc2/C1=C\c1ccc([S+](C)[O-])cc1 (stereo unspecified) | 7.13 | 15.7 | 23 | – | – | – | – | –
5 | – | CC1=C(C(C)C(=O)N2CCN(c3ccncc3)CC2)c2cc(F)ccc2/C1=C\c1ccc([S+](C)[O-])cc1 (stereo unspecified) | 4.99 | 10.5 | 19.6 | – | – | – | – | –
6 | – | CCN(CC)CCN(C)C(=O)C(C)C1=C(C)/C(=C/c2ccc([S+](C)[O-])cc2)c2ccc(F)cc21 (stereo unspecified) | 5.83 | 29.3 | > 50 | – | – | – | – | –
7 | – | CC1=C(C(C)C(=O)NCCCN(C)C)c2cc(F)ccc2/C1=C\c1ccc([S+](C)[O-])cc1 (stereo unspecified) | 22.5 | > 50 | > 50 | – | – | – | – | –
8 | – | COC(=O)[C@H](Cc1c[nH]cn1)NC(=O)C(C)C1=C(C)/C(=C/c2ccc([S+](C)[O-])cc2)c2ccc(F)cc21 (stereo partly specified) | > 50 | > 50 | > 50 | – | – | – | – | –
9 | Not Active | CSc1ccc(/C=C2/C(C)=C(C(C)C(=O)N3CCC[C@H]3CN3CCCC3)c3cc(F)ccc32)cc1 (stereo partly specified) | 0.84 | 3.93 | 3.57 | Not Active | Not Active | 4.96 | Not Active | < 5.12
10 | – | CSc1ccc(/C=C2/C(C)=C(C(C)C(=O)N(C)CCN(C)C(=O)[C@@H](N)C(C)C)c3cc(F)ccc32)cc1 (stereo partly specified) | 2.22 | 4.83 | 3.86 | – | – | – | – | –
11 | – | CNCCN(C)C(=O)C(C)C1=C(C)/C(=C/c2ccc([S+](C)[O-])cc2)c2ccc(F)cc21 (stereo unspecified) | 10.7 | 27.9 | > 50 | – | – | – | – | –
12 | – | CC1=C(C(C)C(=O)NCCN2CCCCC2)c2cc(F)ccc2/C1=C\c1ccc([S+](C)[O-])cc1 (stereo unspecified) | 9.67 | 36.3 | 39.3 | – | – | – | – | –
13 | – | CCN(CC)CCN(CC)C(=O)C(C)C1=C(C)/C(=C/c2ccc([S+](C)[O-])cc2)c2ccc(F)cc21 (stereo unspecified) | 4.45 | 19.7 | 23.5 | – | – | – | – | –
14 | – | COc1cc(/C=C2/C(C)=C(C(C)C(=O)NCc3ccco3)c3cc(F)ccc32)cc(OC)c1OC (stereo unspecified) | 2.88 | 3.88 | 5.51 | – | – | – | – | –
15 | – | COC(=O)[C@@H](Cc1c[nH]cn1)NC(=O)C(C)C1=C(C)/C(=C/c2ccc(SC)cc2)c2ccc(F)cc21 (stereo partly specified) | 10.7 | 16.8 | 15 | – | – | – | – | –
16 | – | CC1=C(C(C)C(=O)N2CCC(N3CCCCC3)CC2)c2cc(F)ccc2/C1=C\c1ccc([S+](C)[O-])cc1 (stereo unspecified) | 48.4 | > 50 | > 50 | – | – | – | – | –
17 | – | CCNCCCN(CC)C(=O)C(C)C1=C(C)/C(=C/c2ccc(SC)cc2)c2ccc(F)cc21 (stereo unspecified) | 2.01 | 4.6 | 3.97 | – | – | – | – | –
18 | – | CNCCN(C)C(=O)C(C)C1=C(C)/C(=C/c2ccc(SC)cc2)c2ccc(F)cc21 (stereo unspecified) | 1.31 | 4.06 | 3.21 | – | – | – | – | –
19 | – | CC1=C(C(C)C(=O)N(C)CCN(C)C)c2cc(F)ccc2/C1=C\c1ccc([S+](C)[O-])cc1 (stereo unspecified) | 11.8 | 44.6 | > 50 | – | – | – | – | –
20 | – | CC1=C(C(C)C(=O)NCCN2CCNCC2)c2cc(F)ccc2/C1=C\c1ccc([S+](C)[O-])cc1 (stereo unspecified) | > 50 | > 50 | > 50 | – | – | – | – | –
21 | – | CCN(CCN(C)C)C(=O)C(C)C1=C(C)/C(=C/c2ccc([S+](C)[O-])cc2)c2ccc(F)cc21 (stereo unspecified) | 9.51 | 28.1 | 32 | – | – | – | – | –
22 | – | CC1=C(C(C)C(=O)N(C)CCCN(C)C)c2cc(F)ccc2/C1=C\c1ccc([S+](C)[O-])cc1 (stereo unspecified) | 16.6 | > 50 | > 50 | – | – | – | – | –
23 | – | CSc1ccc(/C=C2/C(C)=C(C(C)C(=O)NCc3ccco3)c3cc(F)ccc32)cc1 (stereo unspecified) | 11.2 | 23.5 | 26.1 | – | – | – | – | –
24 | – | CC1=C(C(C)C(=O)NCCN2CCCC2)c2cc(F)ccc2/C1=C\c1ccc([S+](C)[O-])cc1 (stereo unspecified) | 13.7 | 31.9 | 39.2 | – | – | – | – | –
25 | – | CC1=C(C(C)C(=O)N(C)CCN(C)C(=O)[C@@H](N)C(C)C)c2cc(F)ccc2/C1=C\c1ccc([S+](C)[O-])cc1 (stereo partly specified) | 26 | 28.8 | 47.6 | – | – | – | – | –
